Assay type in all cases: functional, cell-based
For assay [1], the system named is SF-268. The experiment in a line: Cytotoxicity against human SF268 cells after 48 hrs by MTT assay. To be noted: SF-268, 48 h. The procedure, abridged: (§1)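 Human tumour cells (NCI-H460 lung, MCF-7 breast, SF-268 glioma) exposed to compounds for 48 h in RPMI 1640 with 10% fetal bovine serum; viability read by tetrazolium-based colorimetric MTT assay.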
Assay [2] deals with NCI-H460. Nature of the assay: Cytotoxicity against human NCI-H460 cells after 48 hrs by MTT assay. The settings on record: NCI-H460, 48 h. The procedure, abridged: as §1
In general terms: Formazan colour is commonly taken as a measure of viable cells.

Assay [3] deals with MCF7. The experiment in a line: Cytotoxicity against human MCF7 cells after 48 hrs by MTT assay. To be noted: MCF7, 48 h. The procedure, abridged: as §1

As for `CC1=C[C@@H]2/C=C(\C)CCCC(O)/C=C/C(=O)[C@]23C(=O)N[C@@H](CC(C)C)[C@@H]3[C@@H]1C` (stereo partly drawn), the values for the IC50 in assay [1], in assay [2] and in assay [3] were 9.5 µM, 3.5 µM and 5 µM, respectively.

In the case of `CC1=C[C@@H]2/C=C(\C)CC[C@H](O)[C@@H](O)/C=C/C(=O)[C@]23C(=O)N[C@@H](CC(C)C)[C@@H]3[C@@H]1C` [ASPOCHALASIN C], the IC50 (commonly the concentration that inhibits the measured activity by half) came to 3.9 µM in assay [1], 5 µM in assay [2] and 7.7 µM in assay [3].

As for `CC1=C[C@@H]2/C=C(\C)CC[C@H](O)[C@H](O)/C=C/C(=O)[C@]23C(=O)N[C@@H](CC(C)C)[C@@H]3[C@@H]1C` [ASPOCHALASIN D], the IC50 in assay [1] came out at 5 µM; in assay [2] it was 3.4 µM; in assay [3] it was 5.3 µM.

For `CC1=C[C@@H]2/C=C(\C)CC[C@H](O)[C@H](O)[C@@H](O)CC(=O)[C@]23C(=O)N[C@@H](CC(C)C)[C@@H]3[C@@H]1C` [ASPOCHALASIN E], the figures for the IC50 in assay [1], in assay [2] and in assay [3] were 52.6 µM, 31.5 µM and 30.4 µM, respectively.

With `CC1=C[C@@H]2/C=C(\C)CC[C@H](O)[C@H](O)/C=C/C(=O)O[C@]23C(=O)N[C@@H](CC(C)C)[C@@H]3[C@@H]1C` [ASPOCHALASIN I], the figures for the IC50 in assay [1], in assay [2] and in assay [3] were 19.9 µM, 22.1 µM and 33.4 µM, respectively.

On to `CC1=C[C@@H]2/C=C(\C)CCC[C@H](O)/C=C/C(=O)O[C@]23C(=O)N[C@@H](CC(C)C)[C@@H]3[C@@H]1C` [ASPOCHALASIN J], for which the results for the IC50 in assay [1], in assay [2] and in assay [3] were 13.4 µM, 55.2 µM and 14.9 µM, respectively.

Turning to `CO[C@H]1[C@@H](O)CC/C(C)=C/[C@H]2C=C(C)[C@@H](C)[C@H]3[C@H](CC(C)C)NC(=O)[C@]32C(=O)C[C@@H]1O` [ASPOCHALASIN K], the IC50 stood at 19.9 µM in assay [1], 14.3 µM in assay [2] and 13.1 µM in assay [3].

As to `CC(=O)O[C@H]1C(=O)[C@@]2(C)[C@H]([C@H](OC(=O)c3ccccc3)[C@]3(O)C[C@H](OC(=O)[C@H](O)[C@@H](NC(=O)c4ccccc4)c4ccccc4)C(C)=C1C3(C)C)[C@]1(OC(C)=O)CO[C@@H]1C[C@@H]2O` [PACLITAXEL], the IC50 is 0.0217 µM in assay [1] and 0.0095 µM in assay [2].

The values above are taken from ChEMBL document CHEMBL1146489, “Aspochalasins I, J, and K: three new cytotoxic cytochalasans of Aspergillus flavipes from the rhizosphere of Ericameria laricifolia of the Sonoran Desert” (J Nat Prod, 2004).
